KCNQ1 block: inhibitors of human KCNQ1 channel, primary screen, cell-based, thallium flux, high-throughput; CHO-K1 KCNQ1, FluxOR thallium flux fluorescence; active compounds read high; AID 2642, 2010; Potassium voltage-gated channel subfamily KQT member 1 (Homo sapiens), P51787; 310,000 tested, 1.3% active; B-score at 10 µM;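 active means compounds whose thallium flux B-score, printed positive for inhibition, exceeds three library SD while starting fluorescence stays within three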;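 further: channel opened by potassium depolarization with thallium stimulus after 20 min compound exposure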
Kir21 block: inhibitors of mouse Kir2.1 inward-rectifier potassium channel; Inward rectifier potassium channel 2 (Mus musculus), P35561; HEK293-Kir2.1, FluxOR thallium flux fluorescence; active compounds read low; B-score at 10 µM; 310,000 tested, 0.85% active;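 active means fluorescence ratio B-score at or below minus 3 SD of library scores, with starting-brightness B-score within 2 SD, cut at about -4.2 in these data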;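 further: channel flux triggered by added potassium and thallium sulfate stimulus; B-score of peak minus minimum fluorescence over baseline after thallium stimulus; more negative B-score means stronger Kir2.1 block with less thallium influx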
Target sequence (P35561 whole entry, looked up): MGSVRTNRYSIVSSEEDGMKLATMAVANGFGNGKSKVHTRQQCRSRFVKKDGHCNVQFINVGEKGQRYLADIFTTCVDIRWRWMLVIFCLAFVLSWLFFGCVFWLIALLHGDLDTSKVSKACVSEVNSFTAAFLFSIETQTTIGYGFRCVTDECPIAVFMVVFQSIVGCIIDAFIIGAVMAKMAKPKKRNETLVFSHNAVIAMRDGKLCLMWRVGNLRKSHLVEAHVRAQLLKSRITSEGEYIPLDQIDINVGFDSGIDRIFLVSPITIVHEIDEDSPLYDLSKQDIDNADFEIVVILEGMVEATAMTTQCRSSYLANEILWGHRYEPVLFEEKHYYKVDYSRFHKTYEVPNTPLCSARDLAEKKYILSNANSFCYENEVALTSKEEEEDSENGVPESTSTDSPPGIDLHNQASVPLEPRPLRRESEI
KCNK9 inh: KCNK9 potassium channel inhibitors, primary screen, HEK293 cells, thallium flux; Potassium channel subfamily K member 9 (Homo sapiens), Q9NPC2; FluxOR thallium flux fluorescence; active compounds read low; B-score at 10 µM; 310,000 tested, 1.2% active;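 active means ratio B-score over 3 SD below the library mean, with starting fluorescence within 5 SD of its mean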;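 further: negative B-score means less thallium flux so channel inhibition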
hERG rescue: hERG rescue from dofetilide block, primary screen, cell-based, CHO-hERG, FluxOR thallium flux, dofetilide IC70; Voltage-gated inwardly rectifying potassium channel KCNH2 (Homo sapiens), Q12809; dofetilide IC70 present; activation (rescue from dofetilide block), less the hit threshold, % at 10 µM; 310,000 tested, 0.51% active;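 active means activation above the mean of controls blocked by dofetilide plus 5 SD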;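 further: thallium influx through hERG after potassium depolarization seen as dye fluorescence rise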
KCNQ1 act: potentiators or activators of KCNQ1 channel, primary screen, cell-based, thallium flux, high-throughput; B-score at 10 µM; CHO-K1 KCNQ1, thallium flux FluxOR fluorescence; active compounds read high; 310,000 tested, 0.35% active; Potassium voltage-gated channel subfamily KQT member 1 (Homo sapiens), P51787; AID 2648, 2010;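 active means fluorescence ratio B-score, a plate-corrected score, at least three library SD, with initial intensity B-score within 5 SD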
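Assay system: CHO-K1 cells stably expressing KCNQ1. Medium: assay buffer for compound exposure, DMSO matched across wells. Timing: 37 °C overnight plating, 90-min dark dye load, 20-min compound pretreatment. Signal: kinetic FluxOR fluorescence, 10 s baseline plus 110 s post-stimulus.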
KCNK3 inh: human KCNK3 channel inhibitors, primary screen, CHO cells, FluxOR thallium flux, B-score; B-score at 10 µM; AID 602410, 2012; FluxOR fluorescence; active compounds read low; Potassium channel subfamily K member 3 (Homo sapiens), O14649; 340,000 tested, 0.84% active;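 active means B-score under library mean minus 4 SD, starting fluorescence ratio at most library mean plus 5 SD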;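 further: more negative B-score means stronger inhibition of thallium flux through KCNK3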
KCNK3 inh conf: retest of human KCNK3 channel inhibitors, confirmation, CHO cells, FluxOR thallium flux, triplicate | FluxOR fluorescence; 0% buffer, 100% carvedilol maximal block | shares compounds with KCNK3 inh | ratio percent of control, % at 10 µM | AID 651638, 2012 | 2,400 tested, 99% active;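 active means ratio percent of control, averaged over triplicates, above buffer control mean plus 5 SD, cut at about 64% in these data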;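 further: ratio is the fluorescence rise from min to max over baseline after thallium stimulus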
KCNK3 noninduced: thallium flux inhibition in non-induced cells, primary screen, counter-screen for KCNK3 inhibitor project, cell-based, non-induced KCNK3 line, FluxOR thallium, triplicate; non-induced KCNK3 parental cells; active compounds read low; thallium flux ratio (lower = more inhibition) at 10 µM; 2,400 tested, 40% active; shares compounds with KCNK3 inh;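 active means thallium flux ratio, averaged over three wells, more than 5 SD below the buffer control mean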;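 further: host cells are CHO cells without KCNK3 induction; ratio is peak minus trough fluorescence over baseline then normalized to buffer controls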
Starred values were filed as active, the others as inactive. This is a sample that favours compounds with a hit; in the whole collection about 3.7% have one here.

For COc1ccc(OC)c(S(=O)(=O)N2CCN(c3ccccc3)CC2)c1 the results were KCNQ1 block inactive, Kir21 block -0.26, KCNK9 inh inactive, hERG rescue -10.7, KCNQ1 act inactive and KCNK3 inh inactive.
Oc1ccc(Cl)cc1C1=NNC(c2cc(Br)cc3c2OCOC3)C1 (stereo not drawn) was read as KCNQ1 block inactive, Kir21 block 1.64, KCNK9 inh inactive, hERG rescue -3.2, KCNQ1 act inactive, KCNK3 inh -8.78*, KCNK3 inh conf 96.0* and KCNK3 noninduced inactive.
For CCOC(=O)CSc1nc2c(c(-c3ccc(C)o3)c1C#N)CCCC2 the results were KCNQ1 block inactive, Kir21 block 1.12, KCNK9 inh inactive, hERG rescue -9.3, KCNQ1 act inactive, KCNK3 inh -9.32*, KCNK3 inh conf 97.7* and KCNK3 noninduced inactive.
`Cc1ccc2oc(-c3cccc(NC(=O)c4ccc(Br)o4)c3)nc2c1` gave KCNQ1 block inactive, Kir21 block -0.63, KCNK9 inh inactive, hERG rescue -8.4, KCNQ1 act inactive, KCNK3 inh -10.8*, KCNK3 inh conf 105.3* and KCNK3 noninduced inactive.
COc1ccc(-c2csc3ncnc(N4CCN(c5ccccc5[N+](=O)[O-])CC4)c23)cc1 was read as KCNQ1 block 8*, Kir21 block 0.65, KCNK9 inh inactive, hERG rescue -16.2, KCNQ1 act inactive, KCNK3 inh -8.74*, KCNK3 inh conf 96.7* and KCNK3 noninduced inactive.
Screening Cc1cc(C[n+]2ncsc2N)c2ncccc2c1 returned KCNQ1 block inactive, Kir21 block -0.5, KCNK9 inh inactive, hERG rescue -19.7, KCNQ1 act inactive and KCNK3 inh inactive.
`O=C(Nc1cccc(NC(=O)c2cccc(Cl)c2)c1)c1cccnc1` gave KCNQ1 block inactive, Kir21 block 0.45, KCNK9 inh inactive, hERG rescue -8.5, KCNQ1 act inactive and KCNK3 inh inactive.
`CN(C)S(=O)(=O)c1cccc(COC(=O)Cc2c(F)cccc2Cl)c1` gave KCNQ1 block inactive, Kir21 block -0.39, KCNK9 inh inactive, hERG rescue -11.3, KCNQ1 act inactive and KCNK3 inh inactive.
Screening C[C@H]1CN([C@@H](C)CO)C(=O)Cc2cc(NC(=O)CCC(F)(F)F)ccc2O[C@H]1CN(C)S(=O)(=O)c1ccc(Cl)cc1 returned KCNK3 inh inactive.
`CN(C)C1=NC[C@H](Cc2ccccc2)N1CC1CCCC1` gave KCNK3 inh inactive.
For CC(C)c1ccc(NC(=S)Nc2cccc3ccccc23)cc1 the results were KCNQ1 block inactive, Kir21 block 0.02, KCNK9 inh inactive, hERG rescue -7.9, KCNQ1 act inactive, KCNK3 inh -8.85*, KCNK3 inh conf 105.3* and KCNK3 noninduced inactive.

Source: PubChem BioAssay (Johns Hopkins Ion Channel Center)
